{"source": "ChEMBL document CHEMBL1250427", "about": "“Synthesis and biodistribution of [11C]A-836339, a new potential radioligand for PET imaging of cannabinoid type 2 receptors (CB2)” (Bioorg Med Chem, 2010)", "key": {"[1]": {"assay": "Drug uptake in LPS-stimulated CD1 mouse brainstem at 5 to 7 mBq, iv administered 5 days post LPS challenge", "format": "ADME, organism-based", "conditions": "read-out: Drug uptake; call rule not given here", "in_short": "(§1)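 Male CD1 mice given LPS (strain O111:B4, 5 mg/kg in saline, i.p.) 5 days before study. [11C]radioligand ([…], ~150 GBq/μmol, 0.2 mL saline) injected into the tail vein. Mice killed at 60 min and brain regions dissected and γ-counted. Uptake given as %ID/g tissue and as blood-normalized %ID/g tissue × body weight (kg). Mean ± SD, n=3.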"}, "Brain [2]": {"test_system": "Brain", "assay": "Drug uptake in LPS-stimulated CD1 mouse brain at 5 to 7 mBq, iv in presence of AM630", "format": "ADME, organism-based", "conditions": "in vivo", "in_short": "(§2)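 Blocking study in male CD1 mice, either controls or LPS-treated (5 mg/kg LPS O111:B4 i.p., 5 days earlier). AM630 (3 mg/kg) or GW405833 (2 mg/kg) was given s.c. in 0.1 mL DMSO; vehicle controls received DMSO alone. [11C]radioligand ([…], ~150 GBq/μmol) was injected i.v. 30 min later. Tissues harvested at 60 min and γ-counted. Mean ± SD, n=3.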"}, "Spleen [3]": {"test_system": "Spleen", "assay": "Drug uptake in CD1 mouse spleen at 5 to 7 mBq, iv after 60 mins in presence of AM630", "format": "ADME, organism-based", "conditions": "in vivo, 1 h", "in_short": "as §2"}, "Cortex [4]": {"test_system": "Cortex", "assay": "Drug uptake in LPS-stimulated CD1 mouse cortex at 5 to 7 mBq, iv administered 5 days post LPS challenge", "format": "ADME, organism-based", "conditions": "in vivo, 120 h", "in_short": "as §1"}, "Cortex [5]": {"test_system": "Cortex", "assay": "Drug uptake in CD1 mouse cortex at 5 to 7 mBq, iv after 60 mins", "format": "ADME, organism-based", "conditions": "in vivo, 1 h", "in_short": "(§3)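 Male CD-1 mice (23-28 g). [11C]radioligand given into a lateral tail vein at […], specific radioactivity ~150 GBq/μmol, in 0.2 mL saline. Mice killed by cervical dislocation at several times after injection. Organs and brain regions dissected on ice, weighed and γ-counted against injectate standards. Uptake given as %ID/g tissue, mean ± SD, n=3.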"}, "Cortex [6]": {"test_system": "Cortex", "assay": "Drug uptake in LPS-stimulated CD1 mouse cortex at 5 to 7 mBq, iv in presence of AM630", "format": "ADME, organism-based", "conditions": "in vivo", "in_short": "as §2"}, "Brain [7]": {"test_system": "Brain", "assay": "Drug uptake in LPS-stimulated CD1 mouse brain at 5 to 7 mBq, iv administered 5 days post LPS challenge", "format": "ADME, organism-based", "conditions": "in vivo, 120 h", "in_short": "as §1"}, "Heart": {"test_system": "Heart", "assay": "Drug uptake in CD1 mouse heart at 5 to 7 mBq, iv", "format": "ADME, organism-based", "conditions": "in vivo", "in_short": "as §3"}, "Cerebellum [8]": {"test_system": "Cerebellum", "assay": "Drug uptake in APPswe/PS1dE9 mouse cerebellum at 5 to 7 mBq, iv", "format": "ADME, organism-based", "conditions": "in vivo", "in_short": "(§4)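 Female APPswe/PS1dE9 bigenic mice (line 85, C57Bl/6J background), 18 months old. [11C]radioligand given into a lateral tail vein at […], specific radioactivity ~150 GBq/μmol, in 0.2 mL saline. Mice killed by cervical dislocation at 60 min. Brain regions dissected on ice, weighed and γ-counted against injectate standards. Uptake expressed as blood-normalized %ID/g tissue × body weight (kg).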"}, "[9]": {"assay": "Drug uptake in APPswe/PS1dE9 mouse brainstem at 5 to 7 mBq, iv", "format": "ADME, tissue-based", "conditions": "in vivo", "in_short": "as §4"}, "Hippocampus [10]": {"test_system": "Hippocampus", "assay": "Drug uptake in LPS-stimulated CD1 mouse hippocampus at 5 to 7 mBq, iv administered 5 days post LPS challenge", "format": "ADME, organism-based", "conditions": "in vivo, 120 h", "in_short": "as §1"}, "Cerebellum [11]": {"test_system": "Cerebellum", "assay": "Drug uptake in CD1 mouse cerebellum at 5 to 7 mBq, iv after 60 mins", "format": "ADME, organism-based", "conditions": "in vivo, 1 h", "in_short": "as §3"}, "Brain [12]": {"test_system": "Brain", "assay": "Drug uptake in CD1 mouse brain at 5 to 7 mBq, iv in presence of GW-405833", "format": "ADME, organism-based", "conditions": "in vivo", "in_short": "as §2"}, "Brain [13]": {"test_system": "Brain", "assay": "Drug uptake in CD1 mouse brain at 5 to 7 mBq, iv in presence of AM630", "format": "ADME, organism-based", "conditions": "in vivo", "in_short": "as §2"}, "Cannabinoid receptor 2": {"target": "Cannabinoid receptor 2 (Homo sapiens, UniProt P34972)", "sequence (P34972 whole entry)": "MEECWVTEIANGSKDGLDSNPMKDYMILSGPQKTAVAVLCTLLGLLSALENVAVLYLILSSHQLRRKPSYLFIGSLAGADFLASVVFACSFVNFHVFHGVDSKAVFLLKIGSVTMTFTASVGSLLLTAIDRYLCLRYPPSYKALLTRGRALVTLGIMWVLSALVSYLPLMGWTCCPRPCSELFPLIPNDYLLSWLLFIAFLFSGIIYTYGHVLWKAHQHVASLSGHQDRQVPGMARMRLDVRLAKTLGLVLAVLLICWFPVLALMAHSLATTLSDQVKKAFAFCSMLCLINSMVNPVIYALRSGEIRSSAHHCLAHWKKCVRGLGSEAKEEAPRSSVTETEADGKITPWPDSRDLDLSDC", "assay": "Agonist activity at CB2 receptor", "format": "functional"}, "Spleen [14]": {"test_system": "Spleen", "assay": "Drug uptake in CD1 mouse spleen at 5 to 7 mBq, iv", "format": "ADME, organism-based", "conditions": "in vivo", "in_short": "as §3"}, "[15]": {"assay": "Ratio of drug uptake in brain to blood in LPS-stimulated CD1 mouse at 5 to 7 mBq, iv", "format": "ADME, tissue-based", "in_short": "as §1"}, "Brain [16]": {"test_system": "Brain", "assay": "Drug uptake in CD1 mouse brain at 5 to 7 mBq, iv after 3 mins", "format": "ADME, organism-based", "conditions": "in vivo, 0.05 h", "in_short": "(§5)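 Dynamic small-animal PET of an LPS-5-day-treated and a control CD1 mouse. Both were injected simultaneously via the tail vein with [11C]radioligand (~3000 mCi/μmol) and imaged for 90 min in 28 frames. Images reconstructed by 2D OSEM after scatter subtraction. Whole-brain ROIs drawn on mean images gave time-SUV curves.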"}, "Intestine": {"test_system": "Intestine", "assay": "Drug uptake in CD1 mouse intestine at 5 to 7 mBq, iv", "format": "ADME, organism-based", "conditions": "in vivo", "in_short": "as §3"}, "[17]": {"assay": "Drug uptake in CD1 mouse brainstem at 5 to 7 mBq, iv after 60 mins", "format": "ADME, organism-based", "conditions": "in vivo, 1 h", "in_short": "as §3"}, "[18]": {"assay": "Drug uptake in LPS-stimulated CD1 mouse brainstem at 5 to 7 mBq, iv in presence of AM630", "format": "ADME, organism-based", "conditions": "in vivo", "in_short": "as §2"}, "Cerebellum [19]": {"test_system": "Cerebellum", "assay": "Drug uptake in LPS-stimulated CD1 mouse cerebellum at 5 to 7 mBq, iv in presence of AM630", "format": "ADME, organism-based", "conditions": "in vivo", "in_short": "as §2"}, "Cerebellum [20]": {"test_system": "Cerebellum", "assay": "Drug uptake in LPS-stimulated CD1 mouse cerebellum at 5 to 7 mBq, iv administered 5 days post LPS challenge", "format": "ADME, organism-based", "conditions": "in vivo, 120 h", "in_short": "as §1"}, "Liver": {"test_system": "Liver", "assay": "Drug uptake in CD1 mouse liver at 5 to 7 mBq, iv", "format": "ADME, organism-based", "conditions": "in vivo", "in_short": "as §3"}, "Brain [21]": {"test_system": "Brain", "assay": "Drug uptake in CD1 mouse brain at 5 to 7 mBq, iv", "format": "ADME, organism-based", "conditions": "in vivo", "in_short": "as §3"}, "Hippocampus [22]": {"test_system": "Hippocampus", "assay": "Drug uptake in CD1 mouse hippocampus at 5 to 7 mBq, iv after 60 mins", "format": "ADME, organism-based", "conditions": "in vivo, 1 h", "in_short": "as §3"}, "Cortex [23]": {"test_system": "Cortex", "assay": "Drug uptake in APPswe/PS1dE9 mouse cortex at 5 to 7 mBq, iv", "format": "ADME, organism-based", "conditions": "in vivo", "in_short": "as §4"}, "Brain [24]": {"test_system": "Brain", "assay": "Drug uptake in APPswe/PS1dE9 mouse brain at 5 to 7 mBq, iv", "format": "ADME, organism-based", "conditions": "in vivo", "in_short": "as §4"}, "Hippocampus [25]": {"test_system": "Hippocampus", "assay": "Drug uptake in LPS-stimulated CD1 mouse hippocampus at 5 to 7 mBq, iv in presence of AM630", "format": "ADME, organism-based", "conditions": "in vivo", "in_short": "as §2"}, "Brain [26]": {"test_system": "Brain", "assay": "Drug uptake in LPS-stimulated CD1 mouse brain at 5 to 7 mBq, iv administered 5 days post LPS challenge measured after 3 mins", "format": "ADME, organism-based", "conditions": "in vivo, 0.05 h", "in_short": "as §5"}, "Kidney": {"test_system": "Kidney", "assay": "Drug uptake in CD1 mouse kidney at 5 to 7 mBq, iv", "format": "ADME, organism-based", "conditions": "in vivo", "in_short": "as §3"}}}
{"smiles": "Cc1s/c(=N\\C(=O)C2C(C)(C)C2(C)C)n(CCO[11CH3])c1C", "values": [{"measurement": "tissue uptake at 120 h", "setting": "[1]", "result": 2.1, "unit": "%ID/g"}, {"measurement": "Drug uptake", "setting": "Brain [2]", "result": "Not Active"}, {"measurement": "Drug uptake", "setting": "Spleen [3]", "result": "Not Active"}, {"measurement": "Drug uptake", "setting": "Cortex [4]", "result": 1.7, "unit": "% ID/g"}, {"measurement": "Drug uptake", "setting": "Cortex [5]", "result": 0.3, "unit": "% ID/g"}, {"measurement": "Drug uptake", "setting": "Cortex [6]", "result": "Not Active"}, {"measurement": "Drug uptake", "setting": "Brain [7]", "result": 1.5, "unit": "% ID/g"}, {"measurement": "Drug uptake", "setting": "Heart", "result": 0.7, "unit": "% ID/g"}, {"measurement": "Drug uptake", "setting": "Cerebellum [8]", "result": "Not Active"}, {"measurement": "Drug uptake", "setting": "[9]", "result": "Not Active"}, {"measurement": "Drug uptake", "setting": "Hippocampus [10]", "result": 1.9, "unit": "% ID/g"}, {"measurement": "Drug uptake", "setting": "Cerebellum [11]", "result": 0.3, "unit": "% ID/g"}, {"measurement": "Drug uptake", "setting": "Brain [12]", "result": "Not Active"}, {"measurement": "Drug uptake", "setting": "Brain [13]", "result": "Not Active"}, {"measurement": "Ki", "setting": "Cannabinoid receptor 2", "result": 0.7, "unit": "nM"}, {"measurement": "Drug uptake", "setting": "Spleen [14]", "result": 1.3, "unit": "% ID/g"}, {"measurement": "Kp", "setting": "[15]", "result": 3.3}, {"measurement": "SUV", "setting": "Brain [16]", "result": 0.5}, {"measurement": "Drug uptake", "setting": "Intestine", "result": 1.5, "unit": "% ID/g"}, {"measurement": "Drug uptake", "setting": "[17]", "result": 0.3, "unit": "% ID/g"}, {"measurement": "Drug uptake", "setting": "[18]", "result": "Not Active"}, {"measurement": "Drug uptake", "setting": "Cerebellum [19]", "result": "Not Active"}, {"measurement": "Drug uptake", "setting": "Cerebellum [20]", "result": 1.8, "unit": "% ID/g"}, {"measurement": "Drug uptake", "setting": "Liver", "result": 4.9, "unit": "% ID/g"}, {"measurement": "Drug uptake", "setting": "Brain [21]", "result": 0.3, "unit": "% ID/g"}, {"measurement": "Drug uptake", "setting": "Hippocampus [22]", "result": 0.3, "unit": "% ID/g"}, {"measurement": "Drug uptake", "setting": "Cortex [23]", "result": "Not Active"}, {"measurement": "Drug uptake", "setting": "Brain [24]", "result": "Not Active"}, {"measurement": "Drug uptake", "setting": "Hippocampus [25]", "result": "Not Active"}, {"measurement": "SUV", "setting": "Brain [26]", "result": 2.3}, {"measurement": "Drug uptake", "setting": "Kidney", "result": 2.2, "unit": "% ID/g"}]}
